Measurements pooled from the literature.
Target: Calcium/calmodulin-dependent protein kinase type II subunit gamma (CAMK2G, Homo sapiens, UniProt Q13555)

| SMILES | read-out | method | concentration | remaining binding [%] |
| --- | --- | --- | --- | --- |
| Cc1cnn2ncc(-c3ccnc(N(C)C)n3)c2c1 | binding |  | 1 µM | 64 |
| O=C(NCCCN1CCOCC1)c1ccc(Nc2nccc(-c3cc4ccccc4s3)n2)cc1 | binding | competition with immobilised ligand | 1 µM | 90 |
| Cc1cc(-n2nc(Cc3cc(F)cc(C(F)(F)F)c3)nc2C)ccc1C(N)=O | cell-free assay | competition with immobilised ligand | 1 µM | 100 |
| COc1cnc(Nc2cccc(S(N)(=O)=O)c2)nc1N1CCN(c2ccccc2)C(=O)C1 | binding | competition with immobilised ligand | 1 µM | 100 |
| CS(=O)(=O)NCC[C@H](NC(=O)c1cncc2c1cnn2-c1ccc(F)cc1)c1ccnc(S(C)(=O)=O)c1 | cell-free assay | competition with immobilised ligand | 1 µM | 99 |
| CN(c1nccc(-c2cnn3ncccc23)n1)C1CC1 | binding |  | 1 µM | 100 |
| CCS(=O)(=O)c1cc2cc(C[C@](O)(CC(C)(C)c3ccc(F)cc3C(N)=O)C(F)(F)F)[nH]c2cn1 | cell-free assay | competition with immobilised ligand | 1 µM | 100 |
| O=C(c1ccc(Nc2ncc(Cl)c(-c3cc4ccccc4s3)n2)cc1)N1CCC(N2CCCC2)CC1 | binding | competition with immobilised ligand | 1 µM | 82 |
| c1cnn2ncc(-c3ccnc(N4CCC45COC5)n3)c2c1 | binding |  | 1 µM | 91 |
| COc1ncc2cc3ccccc3nc2c1C#N | cell-free assay | competition with immobilised ligand | 5 µM | 92 |
| CN(C)C(=O)Cn1cc(-c2nc([C@@](C)(c3ccc(-c4cnc(N)nc4)cc3)C3CC3)no2)cn1 | cell-free assay | competition with immobilised ligand | 1 µM | 100 |
| c1cncc(-c2cccc(Nc3nccc(NC4CCCCC4)n3)c2)c1 | binding | competition with immobilised ligand | 10 µM | 80 |
| CC1CCCN1c1nccc(-c2cnn3ncccc23)n1 (stereo not drawn) | binding |  | 1 µM | 100 |
| CO[C@H]1CC[C@H](CNc2ccc(S(=O)(=O)NC(=O)c3ccc(N4CCN(CC5=C(c6ccc(Cl)cc6)CC(C)(C)CC5)CC4)cc3Oc3cnc4[nH]ccc4c3)cc2[N+](=O)[O-])CC1 | cell-free assay | competition with immobilised ligand | 1 µM | 75 |
| CNC(=O)[C@@H]1CC[C@@H](n2c(-c3ccc4cnccc4c3)nc3ccc(C(=O)NCc4cccc(C(N)=O)c4)cc32)C1 | binding | competition with immobilised ligand | 1 µM | 100 |
| O=C(Nc1c[nH]nc1C(=O)NC1CCNCC1)c1cc(F)cc(F)c1 | binding | competition with immobilised ligand | 1 µM | 100 |
| CCOC(=O)c1cc2cc(-c3cc(C(=O)NCc4ccc(C(=O)O)cc4)nn3C)ccc2[nH]1 | cell-free assay | competition with immobilised ligand | 0.1 µM | 100 |
| FC(F)(F)Oc1cccc(-c2cnc3ccc(-c4ccncc4)nn23)c1 | cell-free assay | competition with immobilised ligand | 5 µM | 39 |
| CCN1CCN(Cc2ccc(C(=O)Nc3ccc(C)c(Oc4ccc5c(c4)CC(=O)N5)c3)cc2C(F)(F)F)CC1 | binding | competition with immobilised ligand | 1 µM | 97 |
| N[C@@H]1CCN(c2nccc(-c3cnn4ncccc34)n2)C1 | binding |  | 1 µM | 100 |
| Cc1cnc(Nc2ccc(C(=O)N3CCC(N4CCCC4)CC3)cc2)nc1-c1cc2ccccc2s1 | binding | competition with immobilised ligand | 1 µM | 74 |
